For the first series, the system named is rhinovirus B14. Description: Antiviral activity against Human rhinovirus B14 infected in human H1HeLa cells assessed as inhibition of viral replication after 3 days by MTT assay. The note with it: Rhinovirus B, H1-HeLa, 72 h. The class given is functional, organism-based. The method in brief: (§1)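 Anti-rhinovirus EC50 against hRV-B14, -A21 and -A71 determined in H1HeLa cells. Read-out is MTT cell viability. EC50 is the concentration that inhibits viral replication by 50%. Pleconaril serves as reference.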
Background: Tetrazolium assays rely on reduction of a dye to a coloured formazan, in cell work by metabolically active cells.
The term EC50 denotes the concentration that produces a half-maximal response. Consider `CNC(=O)c1cc(Oc2ccc3c(C)c(-c4noc(C5CC5)n4)sc3c2)ccn1`, for which the EC50 amounted to 470 nM.

As for `CNC(=O)c1cc(Oc2ccc(-c3noc(C)n3)cc2)ccn1`, the EC50 was 33700 nM.

In the case of `CC(C)c1nc(-c2ccc(Oc3ccnc(C(=O)N(C)C)c3)cc2)no1`, the EC50 was 280 nM.

On to `CNC(=O)c1cc(Oc2cccc(-c3noc(COC)n3)c2)ccn1`, for which the EC50 is > 100000 nM.

Regarding `CCc1nc(-c2ccc(Oc3ccnc(C(=O)NC)c3)cc2)no1`, the EC50 came to 1100 nM.

For the compound `CNC(=O)c1cc(Oc2ccc(-c3noc(C4CC4)n3)cc2C)ccn1`, the EC50 is 340 nM.

As to `CNC(=O)c1cc(Oc2ccc3cc(-c4noc(C)n4)ccc3c2)ccn1`, the EC50 was determined as 1700 nM.

Consider `CCc1nc(-c2sc3cc(Oc4ccnc(C(=O)NC)c4)ccc3c2C)no1`, for which the EC50 came to 430 nM.

In the case of `CNC(=O)c1cc(Oc2ccc(-c3noc(C(F)(F)F)n3)cc2)ccn1`, the EC50 came to 9300 nM.

Consider `CNC(=O)c1cc(Oc2ccc(-c3noc(C(C)C)n3)nc2)ccn1`, for which the EC50 was 11500 nM.

For `CNC(=O)c1cc(Oc2ccc3c(C)c(-c4noc(C(F)(F)F)n4)sc3c2)ccn1`, the EC50 was determined as 2000 nM.

Regarding `Cc1cc(-c2noc(C(C)C)n2)ccc1Oc1ccnc(C(=O)N(C)C)c1`, the EC50 was found to be 490 nM.

Take `CCc1nc(-c2ccc(Oc3ccnc(C(=O)NC)c3)c(C)c2)no1`: the EC50 stood at 390 nM.

For `Cc1cc(CCCOc2c(C)cc(-c3noc(C(F)(F)F)n3)cc2C)on1` [PLECONARIL], the EC50 was 92 nM.

System in another series: not listed separately
Kind of series: Antiviral activity against Human rhinovirus A71 infected in human H1HeLa cells assessed as inhibition of viral replication after 3 days by MTT assay. To be noted: Rhinovirus A, H1-HeLa, 72 h. The class given is functional, cell-based. The gist of the method: as §1
As to `CNC(=O)c1cc(Oc2ccc3c(C)c(-c4noc(C5CC5)n4)sc3c2)ccn1`, the EC50 was determined as 31 nM.

Take `CNC(=O)c1cc(Oc2ccc(-c3noc(C)n3)cc2)ccn1`: the EC50 was 1600 nM.

In the case of `CC(C)c1nc(-c2ccc(Oc3ccnc(C(=O)N(C)C)c3)cc2)no1`, the EC50 is > 9000 nM.

As for `CNC(=O)c1cc(Oc2cccc(-c3noc(COC)n3)c2)ccn1`, the EC50 was 2000 nM.

In the case of `CCc1nc(-c2ccc(Oc3ccnc(C(=O)NC)c3)cc2)no1`, the EC50 worked out at 31 nM.

On to `CNC(=O)c1cc(Oc2ccc(-c3noc(C4CC4)n3)cc2C)ccn1`, for which the EC50 was found to be 12 nM.

Consider `CNC(=O)c1cc(Oc2ccc3cc(-c4noc(C)n4)ccc3c2)ccn1`, for which the EC50 worked out at 8.4 nM.

For the compound `CCc1nc(-c2sc3cc(Oc4ccnc(C(=O)NC)c4)ccc3c2C)no1`, the EC50 worked out at 14 nM.

As to `CNC(=O)c1cc(Oc2ccc(-c3noc(C(F)(F)F)n3)cc2)ccn1`, the EC50 is 1600 nM.

Turning to `CNC(=O)c1cc(Oc2ccc(-c3noc(C(C)C)n3)nc2)ccn1`, the EC50 is 6700 nM.

Turning to `CNC(=O)c1cc(Oc2ccc3c(C)c(-c4noc(C(F)(F)F)n4)sc3c2)ccn1`, the EC50 amounted to 300 nM.

As for `Cc1cc(-c2noc(C(C)C)n2)ccc1Oc1ccnc(C(=O)N(C)C)c1`, the EC50 was > 1400 nM.

As to `CCc1nc(-c2ccc(Oc3ccnc(C(=O)NC)c3)c(C)c2)no1`, the EC50 worked out at 3.9 nM.

With `Cc1cc(CCCOc2c(C)cc(-c3noc(C(F)(F)F)n3)cc2C)on1` [PLECONARIL], the EC50 was determined as 9.4 nM.

System in another series: not listed separately
Description: Cytotoxicity against human H1HeLa cells assessed as reduction in cell viability after 3 days by MTT assay.
Conditions: not given
The class given is cell-based, H1-HeLa.
Broadly, the CC50 is the concentration giving 50% cytotoxicity. As to `CNC(=O)c1cc(Oc2ccc3c(C)c(-c4noc(C5CC5)n4)sc3c2)ccn1`, the CC50 at 72 h was determined as 6800 nM.

For the compound `CNC(=O)c1cc(Oc2ccc(-c3noc(C)n3)cc2)ccn1`, the CC50 at 72 h is > 100000 nM.

In the case of `CC(C)c1nc(-c2ccc(Oc3ccnc(C(=O)N(C)C)c3)cc2)no1`, the CC50 at 72 h was 9000 nM.

Take `CNC(=O)c1cc(Oc2cccc(-c3noc(COC)n3)c2)ccn1`: the CC50 at 72 h was > 100000 nM.

`CCc1nc(-c2ccc(Oc3ccnc(C(=O)NC)c3)cc2)no1`: the CC50 at 72 h was 43700 nM.

On to `CNC(=O)c1cc(Oc2ccc(-c3noc(C4CC4)n3)cc2C)ccn1`, for which the CC50 at 72 h turned out to be 20000 nM.

Consider `CNC(=O)c1cc(Oc2ccc3cc(-c4noc(C)n4)ccc3c2)ccn1`, for which the CC50 at 72 h was 6900 nM.

As for `CCc1nc(-c2sc3cc(Oc4ccnc(C(=O)NC)c4)ccc3c2C)no1`, the CC50 at 72 h was determined as 5200 nM.

For `CNC(=O)c1cc(Oc2ccc(-c3noc(C(F)(F)F)n3)cc2)ccn1`, the CC50 at 72 h was 35000 nM.

Turning to `CNC(=O)c1cc(Oc2ccc(-c3noc(C(C)C)n3)nc2)ccn1`, the CC50 at 72 h was > 100000 nM.

Take `CNC(=O)c1cc(Oc2ccc3c(C)c(-c4noc(C(F)(F)F)n4)sc3c2)ccn1`: the CC50 at 72 h is > 100000 nM.

Consider `Cc1cc(-c2noc(C(C)C)n2)ccc1Oc1ccnc(C(=O)N(C)C)c1`, for which the CC50 at 72 h came to 1400 nM.

Consider `CCc1nc(-c2ccc(Oc3ccnc(C(=O)NC)c3)c(C)c2)no1`, for which the CC50 at 72 h was determined as 25200 nM.

For the next series, the system named is rhinovirus A21. Kind of series: Antiviral activity against Human rhinovirus A21 infected in human H1HeLa cells assessed as inhibition of viral replication after 3 days by MTT assay. The class given is functional, organism-based. The note with it: Rhinovirus A, H1-HeLa, 72 h. The method in brief: as §1
Consider `CNC(=O)c1cc(Oc2ccc3c(C)c(-c4noc(C5CC5)n4)sc3c2)ccn1`, for which the EC50 came to 60 nM.

As for `CNC(=O)c1cc(Oc2ccc(-c3noc(C)n3)cc2)ccn1`, the EC50 turned out to be 8700 nM.

Turning to `CC(C)c1nc(-c2ccc(Oc3ccnc(C(=O)N(C)C)c3)cc2)no1`, the EC50 is > 9000 nM.

`CNC(=O)c1cc(Oc2cccc(-c3noc(COC)n3)c2)ccn1`: the EC50 was found to be 40300 nM.

For the compound `CCc1nc(-c2ccc(Oc3ccnc(C(=O)NC)c3)cc2)no1`, the EC50 worked out at 130 nM.

With `CNC(=O)c1cc(Oc2ccc(-c3noc(C4CC4)n3)cc2C)ccn1`, the EC50 worked out at 400 nM.

For `CNC(=O)c1cc(Oc2ccc3cc(-c4noc(C)n4)ccc3c2)ccn1`, the EC50 was found to be 110 nM.

`CCc1nc(-c2sc3cc(Oc4ccnc(C(=O)NC)c4)ccc3c2C)no1`: the EC50 was determined as 77 nM.

With `CNC(=O)c1cc(Oc2ccc(-c3noc(C(F)(F)F)n3)cc2)ccn1`, the EC50 was > 35000 nM.

In the case of `CNC(=O)c1cc(Oc2ccc(-c3noc(C(C)C)n3)nc2)ccn1`, the EC50 is 39100 nM.

Take `CNC(=O)c1cc(Oc2ccc3c(C)c(-c4noc(C(F)(F)F)n4)sc3c2)ccn1`: the concentration giving a half-maximal response (EC50) amounted to 990 nM.

With `Cc1cc(-c2noc(C(C)C)n2)ccc1Oc1ccnc(C(=O)N(C)C)c1`, the EC50 is > 1400 nM.

Take `CCc1nc(-c2ccc(Oc3ccnc(C(=O)NC)c3)c(C)c2)no1`: the EC50 is 230 nM.

(Values after ChEMBL document CHEMBL4196116, “3-Aryl-1,2,4-oxadiazole Derivatives Active Against Human Rhinovirus” (ACS Med Chem Lett, 2018).)
